Experimental data from the RNAGym collection of RNA variant scans (doi:10.1126/science.aae0568).
This sample holds only a part of the variants without activity.

B1: tRNA (parent)
chain: GUUCCGUUGGCGUAAUGGUAACGCGUCUCCCUCCUAAGGAGAAGACUGCGGGUUCGAGUCCCGUACGGAACG

Variants of: B1
Assay: yeast fitness relative to wild type (ratio to wild type); higher = fitter; tRNA-Arg(CCU), competitive growth, 37 C, YPD
Outline: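 The tRNA-Arg(CCU) gene variants were made by chemical synthesis with a 3% per-site mutation rate at 69 sites and inserted at the native genomic locus of Saccharomyces cerevisiae. After pooling, the strains were competed in YPD at 37°C for 24 hours in six parallel replicates. Gene amplicons from the start population and each end population were read by 100-nucleotide paired-end sequencing, and Darwinian fitness relative to wild type was taken from genotype frequency changes. Genotypes needed ≥ 100 starting reads, and estimates < 0.5 were set to 0.5.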

Compared with C5U G6A A65U C66U A70G, C5U G6A C66U is higher in yeast fitness: ≤ 0.5 for the first, 0.975 for the second.

Compared with C5U G6C A21U U35C G39A, C5U G6C G39A A45U C46G is higher in yeast fitness: ≤ 0.5 for the first, 0.626 for the second.

C5U G9A A37C C60U G67A and C5U G9A G10C G25A C33G G39A cannot be ordered by yeast fitness: ≤ 0.5 for the first, ≤ 0.5 for the second.

Going from C5U G9A G39A G48A A57U to C5U G9A U54C C61G, the yeast fitness rises from ≤ 0.5 to 0.673.

First: C5U G9C A36G
Second: C5U G9C C34U C60G
The yeast fitness of the first is higher: 0.538 for the first, ≤ 0.5 for the second.

Compared with C5U G10A A14C, C5U G10A U13A A15G G50C A57G is lower in yeast fitness: 0.6 for the first, ≤ 0.5 for the second.

C5U G10C C27G U28C G39C C46G A69U and C5U G10C C30G C34U A42C cannot be ordered by yeast fitness: ≤ 0.5 for the first, ≤ 0.5 for the second.

Going from C5U G12A C29U to C5U G12A G48A, the yeast fitness rises from 0.565 to 1.18.

C5U G12C A42G C55A C62A and C5U G12C U13A cannot be ordered by yeast fitness: ≤ 0.5 for the first, ≤ 0.5 for the second.

Compared with C5U G17A, C5U G17A A36U U47A C66U is lower in yeast fitness: 0.929 for the first, 0.58 for the second.

First: C5U G17A A40U A42C C49A G56A
Second: C5U G17C C24G G38C
The yeast fitness of the first is lower: ≤ 0.5 for the first, 0.609 for the second.

First: C5U G17C C24G G38C G51C U59G
Second: C5U G17C C30A
The yeast fitness of the first is lower: ≤ 0.5 for the first, 0.548 for the second.

C5U G17C C30A G50A C66G and C5U G18A A37C C61U cannot be ordered by yeast fitness: ≤ 0.5 for the first, ≤ 0.5 for the second.

Compared with C5U G18A A42C, C5U G18A C30A G58A is lower in yeast fitness: 0.674 for the first, ≤ 0.5 for the second.

First: C5U G18C A40G A43C U54A
Second: C5U G18C C22A G51C
The yeast fitness of the first is higher: 0.72 for the first, 0.562 for the second.

C5U G18C C22U G50A U54C and C5U G18C C49U U54G cannot be ordered by yeast fitness: ≤ 0.5 for the first, ≤ 0.5 for the second.

C5U G18C G52C and C5U G23A A69U cannot be ordered by yeast fitness: ≤ 0.5 for the first, ≤ 0.5 for the second.

First: C5U G23A U54C
Second: C5U G23C C55A
The yeast fitness of the first is lower: ≤ 0.5 for the first, 0.566 for the second.

C5U G23C U26C U32A A42U A65C and C5U G23C U32C A42G U54A cannot be ordered by yeast fitness: ≤ 0.5 for the first, ≤ 0.5 for the second.

First: C5U G25A A45G G50C A69C
Second: C5U G25A C49U
The yeast fitness of the first is lower: ≤ 0.5 for the first, 0.802 for the second.

First: C5U G25C A36C A40U
Second: C5U G38C
The yeast fitness of the first is lower: ≤ 0.5 for the first, 0.719 for the second.

C5U G38C C60U and C5U G39A U53A cannot be ordered by yeast fitness: ≤ 0.5 for the first, ≤ 0.5 for the second.

Compared with C5U G39C, C5U G39C C46U C49U G56A G68C is lower in yeast fitness: 0.769 for the first, 0.669 for the second.

Compared with C5U G41C, C5U G44A U64G is lower in yeast fitness: 0.91 for the first, 0.532 for the second.

Compared with C5U G44C A69U, C5U G44C G68U is lower in yeast fitness: 0.815 for the first, 0.663 for the second.

First: C5U G50C U54C
Second: C5U G51C
The yeast fitness of the first is lower: ≤ 0.5 for the first, 0.691 for the second.

First: C5U G56A C61A
Second: C5U G56C C60A
The yeast fitness of the first is lower: ≤ 0.5 for the first, 0.641 for the second.

C5U G58C U59C A70G and C5U G68C A69U cannot be ordered by yeast fitness: ≤ 0.5 for the first, ≤ 0.5 for the second.

C5U U7A C62A and C5U U7A U35A A36U A45U cannot be ordered by yeast fitness: ≤ 0.5 for the first, ≤ 0.5 for the second.

C5U U7A U35A A36U A45U C60G and C5U U7C A40C C66U cannot be ordered by yeast fitness: ≤ 0.5 for the first, ≤ 0.5 for the second.

Compared with C5U U7C A40U U59A A65U G68A, C5U U7C C30A A42C is lower in yeast fitness: 0.649 for the first, 0.583 for the second.

Going from C5U U7C C31A G39A to C5U U7C C46U, the yeast fitness rises from ≤ 0.5 to 0.728.

Compared with C5U U7C U13G A36C C46U, C5U U7C U26A is lower in yeast fitness: 0.757 for the first, 0.677 for the second.

C5U U7G C24U C34G A37C A42U C66U and C5U U7G G9A C31G A36G cannot be ordered by yeast fitness: ≤ 0.5 for the first, ≤ 0.5 for the second.

Compared with C5U U8A G18A A69C, C5U U8A G18C C29U A45C is higher in yeast fitness: ≤ 0.5 for the first, 0.554 for the second.

Compared with C5U U8C A20G C30A A57U C61U, C5U U8C A20G C30A C61A is higher in yeast fitness: ≤ 0.5 for the first, 0.649 for the second.

Compared with C5U U8C A20G C30A C61A G67U, C5U U8C A21G A42U G58A is higher in yeast fitness: ≤ 0.5 for the first, 0.726 for the second.

C5U U8C G41C A69U and C5U U13A A15G A20G C22G C46G G51A cannot be ordered by yeast fitness: ≤ 0.5 for the first, ≤ 0.5 for the second.

Going from C5U U13A A43C C46G to C5U U13A C61U, the yeast fitness falls from 0.627 to 0.624.

Going from C5U U13C C22G C29A A45U to C5U U13C C24G U26C A37G U54G C61G, the yeast fitness rises from ≤ 0.5 to 0.575.

Going from C5U U13C U19A A21U C24A to C5U U13C U19A A21U C24A U54C U59C A69G, the yeast fitness rises from 0.511 to 0.524.

First: C5U U13C U35G C49U
Second: C5U U13G A42U
The yeast fitness of the first is lower: 0.608 for the first, 0.627 for the second.
